High-throughput results as filed in PubChem.
Only a selection was taken, and hits are over-represented in it overall.
HCT116 PTEN-null: suppresses growth of cells with PTEN deletion. HCT116 PTEN-null viability, CellTiter-Glo, 60 h; active compounds read low. viability, % at 10 µM. AID 827. 140,000 tested, 1.2% active;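 active = viability at or below a set limit, 4 SD under the median of all tested compounds, cut at about 3.7% in these data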;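 also: PTEN knockout HCT116 line with beta catenin targeted HCT116 as companion control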
H69AR growth 86K: growth inhibitors of human H69AR lung tumor cells | 85,000 tested, 6% active | viability, % at 10 µM | H69AR lung tumor viability, ATP luminescence, 72 h; active compounds read low;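 active = viability at or below 40%; inactive = viability above 40%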;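 also: multidrug resistant small cell line overexpressing MRP-1 efflux transporter; 100% = mean luminescence of untreated control wells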
HCT116 bCat-KO: beta-catenin-lacking colon tumor cell growth suppression; HCT116 beta-catenin knockout viability, CellTiter-Glo, 60 h; active compounds read low; viability, % at 10 µM; 140,000 tested, 1.5% active;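 active = viability at or under a set limit, the compound median less 4 SD, cut at about 6% in these data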;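 also: 0% = Hyamine 1622 control at 20 µM and 100% = untreated cell control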
HUVEC prolif 384: blocks proliferation of human endothelial cells; 86,000 tested, 1.1% active; HUVEC proliferation, CellTiter-Glo luminescence, 72 h; active compounds read low; viability, % at 10 µM (by protocol); AID 648;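 active = viability at or below 30%; inactive = viability above 30%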;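 also: 100% = median luminescence of DMSO-only cell control wells on each plate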
Fibroblast inh: blocks proliferation of human lung fibroblasts. 85,000 tested, 1.1% active. viability, % at 10 µM. LL 47 human lung fibroblast viability, ATP luminescence; active compounds read low. AID 719;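 active = viability at or below 50% in the single dose screen; inactive = viability above 50%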;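 also: compound exposure lasted 72 h before the ATP readout; 100% = median luminescence of untreated cell-only wells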
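Test system: LL 47 human lung fibroblasts / Quantity: 1,150 cells in each well / Medium: IMEM growth medium with 15% fetal bovine serum / Incubation: 72 h compound exposure at 37 °C after overnight plating / Detection: CellTiter-Glo luminescence measuring cellular ATP / Read-out: % viability versus median cells-only luminescence / Benchmarks: cell-only wells, no compound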
Starred values were filed as active, the others as inactive; / = no result given.

SMILES	HCT116 PTEN-null	H69AR growth 86K	HCT116 bCat-KO	HUVEC prolif 384	Fibroblast inh
Cc1ccc(Cl)cc1NC(=O)c1ccccc1OCC(=O)Nc1ccc(Cl)cc1	2.9*	/	27.2	/	/
O=C(c1ccco1)N1CCN(C/C=C/c2ccccc2)CC1	91.6	90.9	94.0	89.4	94.8
COc1cccc2sc(Nc3nnc(-c4cccs4)o3)nc12	8.2	22.6*	2.6*	2.8*	41.2*
Cc1cccc2sc(NNC(=O)c3ccc(S(=O)(=O)N4CCc5ccccc5C4)cc3)nc12	4.5	/	3.7*	/	/
COc1cc2c(=O)n(Cc3ccccc3)c(=O)n(CC(=O)NCCc3ccccc3)c2cc1OC	32.5	33.4*	67.3	75.9	64.5
Cc1cc(N2CCN(c3ccccc3)CC2)nc(-c2ccccc2O)n1	55.7	88.5	72.4	107.8	101.6
Oc1oc(-c2ccccc2)nc1C=Nc1cccc2ccccc12	90.5	20.4*	91.5	66.8	93.6
C=CCn1c(SCC(=O)Nc2cccnc2Cl)nnc1-c1ccccc1F	88.1	/	84.1	/	/
Cc1cc(C)n(-c2nc(Nc3ccccc3C(F)(F)F)nc(-n3nc(C)cc3C)n2)n1	3.5*	8.1*	2.9*	15.3*	26.7*
c1ccc(-c2cc3c(nn2)CCc2nonc2-3)cc1	89.3	91.7	94.4	105.6	108.1
CC(C)CC(=O)NC(=S)Nc1ccc(S(=O)(=O)Nc2nccs2)cc1	102.2	/	97.9	/	/
COc1ccccc1/C=N\N=C(\N)c1ccccn1	96.9	/	89.1	/	/
CCOC(=O)c1ccc(Nc2ccc(-c3ccc(OC)c(OC)c3)nn2)cc1	72.8	31.8*	76.2	56.0	97.8
CC1=C/C(=C\c2ccc3c(c2)OCO3)C(=O)S1	88.0	68.3	99.4	82.2	105.1
O=C(CSc1nnnn1-c1ccccc1)CC(=O)Nc1ccc(Cl)cc1	82.3	17.3*	83.6	63.7	83.3
COc1ccc(-c2cc(-c3ccccc3)c(C#N)c(S(C)=O)n2)cc1 (configuration not stated)	1.3*	2.3*	1.1*	6.8*	2.7*
COc1ccc2[nH]c3c(N4CCC(O)(c5cccc(C(F)(F)F)c5)CC4)ncnc3c2c1	5.4	/	4.5*	/	/
COc1ccc(Cn2c(CCC(=O)Nc3ccc(C)c(C)c3)nc3cccnc32)cc1	88.3	37.4*	103.8	84.5	104.9
O=C(CN1N=C(c2ccc(Cl)cc2)CCC1=O)NCCN1CCc2ccccc2C1	77.6	/	72.7	/	/
CCOC(=O)c1c(C)n(C)c2cc(Br)c(C)cc12	95.2	97.2	90.5	98.4	99.2
N#Cc1c(NC(=O)CSc2nnc(-c3ccncc3)n2CC2CCCO2)sc2c1CCCC2 (configuration not stated)	91.0	/	95.0	92.1	89.5
COc1cc(-c2nnc3n2N=C(c2ccccc2)CS3)cc(OC)c1OC	10.2	19.5*	13.3	49.5	51.8
N#Cc1c(NC(=O)CSc2ncn[nH]2)sc2c1CCCC2	91.5	18.1*	91.8	86.3	90.1
Cc1cc2nc(NC3=NCN(Cc4ccc5c(c4)OCO5)CN3)nc(C)c2cc1C	/	22.6*	/	32.7	48.7*
CCOc1ccc(C2=NNC(c3cccs3)=Nc3ccc(OC)cc32)cc1OCC	76.3	38.5*	76.6	71.0	82.6
SMILES	HCT116 PTEN-null	H69AR growth 86K	HCT116 bCat-KO	HUVEC prolif 384	Fibroblast inh
COc1ccccc1C(=O)Nc1cc(Cl)ccc1O	75.2	86.9	83.4	86.6	96.3
Cn1c(=O)[nH]c(=O)c2c1nc(N1CCN(c3cccc(Cl)c3)CC1)n2CCCc1ccccc1	99.7	/	98.7	92.9	97.5
Clc1ccc(/C=N/Nc2nc(Cl)nc3ccccc23)cc1	79.5	/	88.5	/	/
Cc1ccc2c(c1)cc(CN(Cc1ccc3c(c1)OCO3)S(=O)(=O)c1ccccc1)c1nnnn12	98.7	30.9*	81.4	94.7	56.2
CCN(Cc1ccccc1)S(=O)(=O)c1ccc(S(=O)(=O)N(Cc2ccccn2)Cc2ccco2)cc1	65.7	22.1*	72.7	70.5	102.4
COC(=O)c1ccc(C(=O)OC)c(NC(=O)CSc2cccc[n+]2[O-])c1	59.5	2.2*	59.7	90.2	97.6
CN(C)c1cccc(C(=O)Nc2cccc(F)c2)c1	72.6	83.2	72.0	84.8	100.0
CCOc1ccc2nc(NC3=NC(c4ccc(OC)cc4)CC(=O)N3)nc(C)c2c1 (configuration not stated)	1.8*	/	1.4*	/	/
O=C(c1cc(-c2cccnc2)nc2ccc(Br)cc12)N1CCC2(CC1)OCCO2	/	90.9	/	82.0	98.2
OC1CCCN(Cc2ccc3ccc4cccc5ccc2c3c45)C1 (configuration not stated)	2.2*	44.7	1.3*	2.4*	48.5*
O=C(NCC1CCCC(CNC(=O)N2CCc3ccccc32)C1)N1CCc2ccccc21 (configuration not stated)	26.6	/	35.5	/	/
C#CC[N+](C)(C)CCCCCCCCCC	11.8	/	13.2	/	/
Cn1c(O)c(C2=c3ccccc3=NC2=O)sc1=Nc1ccc(Cl)cc1	49.7	39.8*	45.7	67.9	75.7
O=C(C1CCCN(S(=O)(=O)c2cccc3cccnc23)C1)N1CCN(c2ccc(F)cc2)CC1 (configuration not stated)	64.8	81.3	61.1	84.9	97.7
COC(=O)c1ccc(-c2ccc(Cl)cc2)nc1C	96.5	/	96.6	/	/
Cc1c(Cl)cccc1Nc1nc(N)nc(CN2CCc3ccccc3C2)n1	52.5	14.9*	64.0	89.1	86.8
Cc1cc(C)n(-c2nc(NCC3CCCO3)c3c4c(sc3n2)COC(C)(C)C4)n1 (configuration not stated)	51.1	10.2*	57.8	100.1	94.6
CCOC(=O)c1cnc(-n2nc(C)cc2C)nc1N(CC)CC	83.8	36.1*	58.8	99.4	87.3
O=C(Nc1ncc(Cc2cccc(Cl)c2)s1)c1cccs1	41.7	35.3*	32.6	31.0	83.5
COc1ccc(/C=N/NC(=O)CNC(=O)C2COc3ccccc3O2)cc1OC (configuration not stated)	108.5	/	98.1	/	/
Cc1ccc(OP(=O)(Nc2c(C)n(C)n(-c3ccccc3)c2=O)Oc2ccc(C)cc2)cc1	96.3	/	83.7	/	/
O=C1CC(c2ccco2)CC2=C1C1c3ccccc3C(=O)N1c1ccccc1N2 (configuration not stated)	5.8	46.5	8.1	71.2	87.1
O=Cc1ccc(Sc2nnc(-c3ccccc3)o2)c([N+](=O)[O-])c1	5.8	2.0*	16.7	2.4*	78.7
O=C(NC1CCCCC1)C(c1ccc(F)cc1)N(Cc1ccco1)C(=O)CN1C(=O)c2ccccc2S1(=O)=O (configuration not stated)	87.7	/	87.5	/	/
Cc1ccc(Cn2ccc(NC(=O)c3cc4nc(-c5ccco5)cc(C(F)(F)F)n4n3)n2)cc1	53.7	35.1*	61.4	68.4	66.9
CCCCn1c(SCc2nc(N)nc(N3CCCCC3)n2)nc2c1c(=O)n(C)c(=O)n2C	93.8	/	89.7	/	/
COc1ccc(CNC(=O)C(c2ccncc2)N(C(=O)Cc2cccs2)c2ccccc2)cc1 (configuration not stated)	100.6	/	82.6	/	/
Cc1ccc(S(=O)(=O)CCC(=O)OCc2ccc(Cl)cc2)cc1	103.3	/	95.2	/	/
CCCCCCOc1ccc(/C(N)=N/O)cc1	83.3	35.3*	95.7	79.7	92.2
